ChEMBL document CHEMBL1833821, “Defining the structural parameters that confer anticonvulsant activity by the site-by-site modification of (R)-N'-benzyl 2-amino-3-methylbutanamide” (J Med Chem, 2011)
Calls of active or inactive are those of the source.

Columns and labels:
[1] = test system: Mus musculus; experiment: Anticonvulsant activity in ip dosed albino CF1 mouse assessed as protection against maximal electroshock-induced seizures in presence of 50 miliamperes of electric current; format: functional
In short: (§1)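 Adult male albino CF-1 (Carworth Farms No. 1) mice dosed ip under NINDS ASP; MES test. Compounds with sufficient activity got a dose-response curve (4–6 doses, n = 8 per dose) at the time of peak effect (h, bracketed).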

[2] = Neurotoxicity in ip dosed albino CF1 mouse assessed as minimal motor coordination impairment by rotarod test; format: toxicity, organism-based; details: in vivo
[3] = test system: Rattus norvegicus; experiment: Anticonvulsant activity in po dosed albino Sprague-Dawley rat assessed as time of peak effect by maximal electroshock seizures test in presence of 150 miliamperes of electric current; format: functional
In short: (§2)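 Adult male albino Sprague-Dawley rats dosed orally under NINDS ASP; MES test. ED50 in mg/kg, with time of testing noted in hours in brackets.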

[4] = test system: Mus musculus; experiment: Anticonvulsant activity in ip dosed albino CF1 mouse assessed as time of peak effect by maximal electroshock seizures test in presence of 50 miliamperes of electric current; format: functional; in short: as §1
[5] = test system: Rattus norvegicus; experiment: Behavioral toxicity in po dosed albino Sprague-Dawley rat assessed as time of peak effect; format: organism-based; details: in vivo
In short: (§3)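 Adult male albino Sprague-Dawley rats given compound orally under NINDS ASP. Behavioral toxicity was scored by the positional sense test or the gait and stance test. TD50 in mg/kg, with time in hours bracketed.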

[6] = Neurotoxicity in po dosed albino Sprague-Dawley rat; format: toxicity, organism-based; details: in vivo; in short: as §3
[7] = test system: Rattus norvegicus; experiment: Anticonvulsant activity in po dosed albino Sprague-Dawley rat assessed as protection against maximal electroshock-induced seizures in presence of 150 miliamperes of electric current; format: functional; in short: as §2
[8] = test system: Mus musculus; experiment: Anticonvulsant activity in ip dosed albino CF1 mouse assessed as protection against subcutaneous metrazol-induced seizures; format: functional, organism-based
In short: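 Male albino CF-1 mice dosed ip under NINDS ASP; subcutaneous pentylenetetrazol (Metrazol) seizure threshold test.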

[9] = test system: Mus musculus; experiment: Neurotoxicity in ip dosed albino CF1 mouse assessed as time of peak effect by rotarod test; format: toxicity, organism-based; details: in vivo
[10] = organism: Rattus norvegicus; experiment: Protective index, ratio of TD50 for albino Sprague-Dawley rat to ED50 for albino Sprague-Dawley rat by maximal electroshock seizures test; format: functional
In short: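 Rat protective index calculated as behavioral toxicity TD50 divided by MES ED50, both after oral dosing of male Sprague-Dawley rats at the NINDS ASP.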

[11] = organism: Mus musculus; experiment: Protective index, ratio of TD50 for albino CF1 mouse by rotarod test to ED50 for albino CF1 mouse by maximal electroshock seizures test; format: functional
In short: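 Mouse protective index calculated as rotorod TD50 divided by MES ED50, both from ip dosing of male CF-1 mice at the NINDS ASP.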

[12] = test system: Mus musculus; experiment: Anticonvulsant activity in ip dosed NMRI mouse assessed as protection against maximal electroshock-induced seizures after 30 mins in presence of 50 miliamperes of electric current; format: functional; details: 0.5 h

Structure (SMILES) | ED50 [1] [mg/kg] | TD50 [2] [mg/kg] | Time [3] [h] | Time [4] [h] | Time [5] [h] | TD50 [6] [mg/kg] | ED50 [7] [mg/kg] | Activity [8] | Time [9] [h] | PI [10] | PI [11] | ED50 [12] [mg/kg]
CC(C)[C@@H](N)C(=O)OCc1ccccc1 | > 300 | > 300 | 0.25 | 0.5 | 0.25 | > 30 | > 30 | inactive | 0.5 | – | – | –
CC(=O)NC(C(=O)NCc1ccccc1)c1ccccc1 (racemic) | 20 | – | – | – | – | – | – | – | – | – | – | –
O=C1NC(=O)C(c2ccccc2)(c2ccccc2)N1 [PHENYTOIN] | – | – | 4 | 2 | – | > 3000 | 30 | – | 0.25 | – | – | –
CC(C)[C@@H](N)C(=O)CCc1ccccc1.Cl | 30 | 100 | – | – | – | – | – | inactive | – | – | – | –
CC(C)[C@@H](N)C(=S)NCc1ccccc1 | 30 | 30 | 0.5 | 0.5 | 0.25 | > 30 | < 30 | inactive | 0.5 | – | – | –
CC(C)[C@@H](N)C(=O)NCCc1ccccc1F | 27 | 79 | 4 | 0.25 | – | 500 | – | – | 0.25 | >25 | 2.9 | –
CC(C)[C@@H](N)C(=O)Nc1ccccc1 | 30 | > 30 | – | 0.5 | – | – | – | inactive | 0.5 | – | – | –
CC[C@@H](O)C(=O)NCc1ccccc1 | 100 | 100 | 0.25 | 0.5 | 0.25 | > 30 | > 30 | inactive | 0.5 | – | – | –
CC(C)[C@@H](N)C(=O)NCCc1cccc(F)c1 | 20 | 67 | 0.5 | 0.25 | – | > 500 | 38 | – | 0.25 | – | 3.4 | –
CC(C)[C@H](C(=O)NCc1ccccc1)N(C)C | 30 | 100 | – | 0.5 | – | – | – | inactive | 0.5 | – | – | –
CCCC(CCC)C(=O)[O-].[Na+] [VALPROATE SODIUM] | 270 | – | 0.5 | 0.5 | 0.5 | – | – | – | 0.25 | – | – | –
CC(C)[C@@H](N)C(=O)NCCCCc1ccccc1 | 11 | 38 | 0.25 | 0.25 | 0.25 | > 30 | > 30 | inactive | 0.25 | – | 3.5 | –
CC(C)[C@@H](N)C(=O)NCCc1ccc(F)cc1 | 10 | 30 | – | – | – | – | – | – | – | – | – | –
CCCC(=O)NCc1ccccc1 | – | 100 | – | – | – | > 30 | – | – | 0.5 | – | – | –
CC(C)[C@@H](N)CNCc1ccccc1 | 30 | 100 | 0.25 | 0.5 | 0.25 | > 30 | > 30 | inactive | 0.5 | – | – | –
CC(C)[C@@H](N)C(=O)NCC1CCCCC1 | 30 | 100 | 0.25 | 0.5 | 0.25 | > 30 | 15 | inactive | 0.5 | – | – | –
CC(C)[C@@H](N)C(=O)NCCc1ccccc1 | 10 | 50 | 0.25 | 0.25 | 0.24 | > 30 | < 30 | inactive | 0.25 | – | 5 | –
COC[C@@H](NC(C)=O)C(=O)NCc1ccccc1 [LACOSAMIDE] | – | – | 2 | 0.5 | – | > 500 | – | – | 0.25 | – | 6 | –
CCC1(c2ccccc2)C(=O)NC(=O)NC1=O [PHENOBARBITAL] | 22 | – | 5 | 1 | 0.5 | – | 9.1 | – | 0.5 | >100 | 3 | –
CC(C)[C@@H](N)C(=O)NCc1cccc(OC(F)(F)F)c1 | 7.1 | 30 | 1 | 0.25 | 1 | 43 | 10 | inactive | 0.25 | 4.3 | 4.2 | –
CC[C@H](C)C(=O)NCc1ccccc1 | 100 | 300 | 0.25 | 0.5 | 0.25 | > 30 | > 30 | – | 0.5 | – | – | –
CN[C@@H](C(=O)NCc1ccccc1)C(C)C | – | – | – | – | – | – | – | – | – | – | – | 25
CC(C)[C@@H](N)C(=O)NCCCc1ccccc1 | 16 | 43 | 0.25 | 0.25 | 0.25 | > 30 | < 30 | inactive | 0.25 | – | 2.7 | –
CC(C)[C@@H](N)C(=O)NCc1ccccc1OC(F)(F)F | 9.2 | 51 | 0.5 | 0.25 | – | > 500 | 33 | inactive | 0.25 | >15 | 5.5 | –
CCC(C)C(=O)NCc1ccccc1 (racemic) | 56 | 165 | 0.5 | 0.25 | – | > 500 | 51 | inactive | 0.25 | >9.8 | 2.9 | –
